Assay results as given in ChEMBL document CHEMBL5352422, “Development of l-Dopa-containing diketopiperazines as blood-brain barrier shuttle” (Eur J Med Chem, 2022).
Active and inactive are the calls of the source. The rule behind the calls is not given here. Where a SMILES comes first, the peptide text is derived from it. [ ]: non-standard residue; d: D form. Dopa = N[C@@H](Cc1ccc(O)c(O)c1)C(=O)O

What was measured:
PC-12 [1] = assay: Upregulation of xCT expression in MPP+ induced rat PC-12 cells at 50 nM pretreated with compound for 24 hrs followed by MPP+ stimulation and measured after 6 hrs; type: functional, cell-based; conditions: time 30.0 hrs
[2] = Apparent permeability of the compound across apical side to basolateral side in human Caco-2 cells measured upto 180 mins by HPLC analysis; type: ADME, cell-based
[3] = Effective permeability of compound at 500 uM incubated for 18 hrs by […] method; type: ADME; conditions: read-out: Peff
How it was run: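 PAMPA-BBB: donor contained compound at 500 µM final in PBS pH 7.4 with 20% v/v MeOH. Incubated 18 h. Donor and acceptor concentrations measured by HPLC; effective permeability Pe (cm/s) calculated.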

PC-12 [4] = assay: Inhibition of MPP+ induced GSH level in rat PC-12 cells at 50 uM preincubated with compound for 24 hrs followed by MPP+ treatment for 24 hrs by DTNB reagent based analysis; type: functional, cell-based; conditions: time 48.0 hrs
PC-12 [5] = assay: Upregulation of Gpx expression in MPP+ induced rat PC-12 cells at 50 nM pretreated with compound for 24 hrs followed by MPP+ stimulation and measured after 6 hrs; type: functional, cell-based; conditions: time 30.0 hrs
PC-12 [6] = assay: Inhibition of MPP+ induced ROS production in rat PC-12 cells at 50 uM preincubated with compound for 24 hrs followed by MPP+ treatment for 24 hrs by DCFH-DA staining based fluorescence method; type: functional, cell-based; conditions: time 48.0 hrs

Papp A→B at 3 h [2] | Papp at 18 h, 500 µM [3] | SMILES | Activity (PC-12 [1]) | inhibition (PC-12 [4]) | Activity (PC-12 [5]) | inhibition (PC-12 [6])
0.82 ×10⁻⁶ cm/s | 0.75 ×10⁻⁶ cm/s | N[C@@H](Cc1ccc(O)c(O)c1)C(=O)O [LEVODOPA] | Active | inactive | Active | Active
3.5 ×10⁻⁶ cm/s | 1.42 ×10⁻⁶ cm/s | COC(=O)[C@H](Cc1ccc(O)c(O)c1)NC(=O)[C@H](CCSC)NC(C)=O (Ac-Met-[Dopa]-OMe) | – | – | – | –
27.4 ×10⁻⁶ cm/s | – | COCCc1ccc(OCC(O)CNC(C)C)cc1 (stereo not given) [METOPROLOL] | – | – | – | –
50.3 ×10⁻⁶ cm/s | – | NC(=O)N1c2ccccc2C=Cc2ccccc21 [CARBAMAZEPINE] | – | – | – | –
